Data published in the M2OR odorant receptor database.

Assays:
Conditions in all cases: stereoisomer not certain
[1] = molecular target: OR5I1 (Homo sapiens) (UniProt Q13606)
In short: (§1)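 Transient luciferase assays in mammalian cell lines were common, though methods varied by source. The values come from published papers and their supplementary material, with extra details from the original authors when needed. Responsive refers to a measured signal the original authors judged statistically different from baseline, and non-responsive (inactive) to the remainder.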

[2] = molecular target: OR5J2 (Homo sapiens) (UniProt Q8NH18)
In short: as §1

[3] = molecular target: OR5K2 (Homo sapiens) (UniProt Q8NHB8)
In short: as §1

[4] = system: OR5K2 L197M
In short: as §1

[5] = molecular target: OR5K3 (Homo sapiens) (UniProt A6NET4)
In short: as §1

[6] = molecular target: OR5K4 (Homo sapiens) (UniProt A6NMS3)
In short: as §1

[7] = molecular target: OR5L1 (Homo sapiens) (UniProt Q8NGL2)
In short: as §1

[8] = molecular target: OR5L2 (Homo sapiens) (UniProt Q8NGL0)
In short: as §1

[9] = molecular target: OR5M1 (Homo sapiens) (UniProt Q8NGP8)
In short: as §1

[10] = system: OR5M1 T295R M301I
In short: as §1

[11] = molecular target: OR5M10 (Homo sapiens) (UniProt Q6IEU7)
In short: as §1

[12] = molecular target: OR5M11 (Homo sapiens) (UniProt Q96RB7)
In short: as §1

[13] = system: OR5M3 N3Y A156T
In short: as §1

[14] = molecular target: OR5M8 (Homo sapiens) (UniProt Q8NGP6)
In short: as §1

[15] = molecular target: OR5M9 (Homo sapiens) (UniProt Q8NGP3)
In short: as §1

[16] = system: OR5MA L2F C311H
In short: as §1

[17] = system: OR5MA L2F Q54H C311H
In short: as §1

[18] = molecular target: OR5P2 (Homo sapiens) (UniProt Q8WZ92)
In short: as §1

Measured: odorant receptor agonist call;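 note: active if original authors judged signal statistically different from baseline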

Chain of OR5M1 (Homo sapiens) (Q8NGP8 whole entry): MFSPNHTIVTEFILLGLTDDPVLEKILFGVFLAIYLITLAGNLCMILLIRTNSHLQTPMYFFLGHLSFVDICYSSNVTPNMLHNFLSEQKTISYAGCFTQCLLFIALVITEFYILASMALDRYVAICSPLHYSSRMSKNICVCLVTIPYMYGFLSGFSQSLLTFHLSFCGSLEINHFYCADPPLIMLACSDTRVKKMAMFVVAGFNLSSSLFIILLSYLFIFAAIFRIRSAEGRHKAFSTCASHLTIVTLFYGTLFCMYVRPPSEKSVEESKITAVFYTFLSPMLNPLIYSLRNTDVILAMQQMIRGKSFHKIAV
Chain of OR5K3 (Homo sapiens) (A6NET4 whole entry): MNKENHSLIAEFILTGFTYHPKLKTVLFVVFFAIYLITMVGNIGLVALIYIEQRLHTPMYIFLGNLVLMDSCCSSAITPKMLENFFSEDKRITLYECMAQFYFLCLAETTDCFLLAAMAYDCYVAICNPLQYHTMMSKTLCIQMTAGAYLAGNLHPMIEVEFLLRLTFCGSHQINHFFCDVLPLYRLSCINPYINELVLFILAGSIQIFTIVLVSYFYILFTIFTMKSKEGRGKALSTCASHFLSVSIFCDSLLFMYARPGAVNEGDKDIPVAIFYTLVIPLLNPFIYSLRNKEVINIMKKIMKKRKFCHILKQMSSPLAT
Chain of OR5L1 (Homo sapiens) (Q8NGL2 whole entry): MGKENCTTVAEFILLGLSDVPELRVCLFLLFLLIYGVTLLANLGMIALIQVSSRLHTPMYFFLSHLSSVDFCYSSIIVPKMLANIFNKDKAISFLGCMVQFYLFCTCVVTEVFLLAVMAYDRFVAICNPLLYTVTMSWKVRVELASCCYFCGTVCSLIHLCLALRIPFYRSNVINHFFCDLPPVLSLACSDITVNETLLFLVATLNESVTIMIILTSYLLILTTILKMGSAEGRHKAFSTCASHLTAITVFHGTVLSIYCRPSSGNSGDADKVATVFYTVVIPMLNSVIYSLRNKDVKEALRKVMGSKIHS
Chain of OR5I1 (Homo sapiens) (Q13606 whole entry): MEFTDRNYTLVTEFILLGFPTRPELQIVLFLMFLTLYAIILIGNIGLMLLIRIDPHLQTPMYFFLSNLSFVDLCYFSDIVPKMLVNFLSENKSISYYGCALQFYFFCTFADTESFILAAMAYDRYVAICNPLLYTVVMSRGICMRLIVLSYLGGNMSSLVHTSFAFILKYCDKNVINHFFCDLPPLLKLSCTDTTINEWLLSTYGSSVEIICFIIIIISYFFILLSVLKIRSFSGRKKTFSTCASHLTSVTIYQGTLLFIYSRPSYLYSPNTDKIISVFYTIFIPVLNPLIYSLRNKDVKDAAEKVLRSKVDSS
Chain of OR5M11 (Homo sapiens) (Q96RB7 whole entry): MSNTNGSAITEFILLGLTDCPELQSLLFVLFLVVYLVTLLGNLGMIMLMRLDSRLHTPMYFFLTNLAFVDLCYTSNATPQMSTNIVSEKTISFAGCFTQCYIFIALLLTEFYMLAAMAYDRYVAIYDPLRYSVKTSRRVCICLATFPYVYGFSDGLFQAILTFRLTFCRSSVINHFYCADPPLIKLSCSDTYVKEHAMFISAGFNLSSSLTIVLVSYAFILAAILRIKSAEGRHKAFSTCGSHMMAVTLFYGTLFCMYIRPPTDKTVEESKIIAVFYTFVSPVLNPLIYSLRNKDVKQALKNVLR
Chain of OR5M8 (Homo sapiens) (Q8NGP6 whole entry): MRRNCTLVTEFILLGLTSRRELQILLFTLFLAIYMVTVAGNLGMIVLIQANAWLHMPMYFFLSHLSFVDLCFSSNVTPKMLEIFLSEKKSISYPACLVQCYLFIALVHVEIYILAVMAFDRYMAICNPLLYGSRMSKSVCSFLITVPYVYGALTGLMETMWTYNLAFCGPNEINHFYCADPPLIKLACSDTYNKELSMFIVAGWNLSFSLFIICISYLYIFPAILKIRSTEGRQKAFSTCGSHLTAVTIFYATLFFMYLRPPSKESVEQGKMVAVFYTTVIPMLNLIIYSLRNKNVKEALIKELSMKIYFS
Chain of OR5M10 (Homo sapiens) (Q6IEU7 whole entry): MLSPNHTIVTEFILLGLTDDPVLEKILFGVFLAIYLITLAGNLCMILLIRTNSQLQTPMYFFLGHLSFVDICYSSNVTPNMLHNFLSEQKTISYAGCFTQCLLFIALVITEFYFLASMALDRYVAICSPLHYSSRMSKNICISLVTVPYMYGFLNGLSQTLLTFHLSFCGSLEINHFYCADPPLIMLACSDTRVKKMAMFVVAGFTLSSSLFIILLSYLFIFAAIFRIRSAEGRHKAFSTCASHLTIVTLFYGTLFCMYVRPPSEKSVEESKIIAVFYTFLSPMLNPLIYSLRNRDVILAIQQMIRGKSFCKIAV
Chain of OR5K2 (Homo sapiens) (Q8NHB8 whole entry): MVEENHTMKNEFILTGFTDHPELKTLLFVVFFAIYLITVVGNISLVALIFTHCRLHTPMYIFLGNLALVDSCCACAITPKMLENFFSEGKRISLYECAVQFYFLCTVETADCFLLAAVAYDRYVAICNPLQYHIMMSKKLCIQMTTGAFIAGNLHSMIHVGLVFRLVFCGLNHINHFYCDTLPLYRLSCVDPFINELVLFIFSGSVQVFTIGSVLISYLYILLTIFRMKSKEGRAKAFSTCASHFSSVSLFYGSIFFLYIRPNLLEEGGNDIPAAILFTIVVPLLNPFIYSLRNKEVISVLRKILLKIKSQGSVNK
Chain of OR5M9 (Homo sapiens) (Q8NGP3 whole entry): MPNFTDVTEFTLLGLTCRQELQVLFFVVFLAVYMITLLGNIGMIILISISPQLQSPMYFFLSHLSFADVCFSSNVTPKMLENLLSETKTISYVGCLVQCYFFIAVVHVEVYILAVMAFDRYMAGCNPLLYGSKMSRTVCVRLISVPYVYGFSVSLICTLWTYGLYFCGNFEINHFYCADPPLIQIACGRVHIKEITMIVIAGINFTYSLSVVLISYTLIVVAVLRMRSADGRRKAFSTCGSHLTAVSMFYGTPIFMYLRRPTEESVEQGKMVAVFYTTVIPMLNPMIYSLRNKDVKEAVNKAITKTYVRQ
Chain of OR5J2 (Homo sapiens) (Q8NH18 whole entry): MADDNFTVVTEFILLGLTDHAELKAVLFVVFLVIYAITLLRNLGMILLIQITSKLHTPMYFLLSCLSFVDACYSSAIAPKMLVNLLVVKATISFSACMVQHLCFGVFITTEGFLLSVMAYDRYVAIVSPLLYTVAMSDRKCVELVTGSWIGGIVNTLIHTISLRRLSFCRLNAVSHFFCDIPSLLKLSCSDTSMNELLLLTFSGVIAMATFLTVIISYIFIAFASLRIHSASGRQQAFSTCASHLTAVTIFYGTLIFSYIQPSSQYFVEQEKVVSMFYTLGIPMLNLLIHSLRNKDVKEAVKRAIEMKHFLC
Chain of OR5K4 (Homo sapiens) (A6NMS3 whole entry): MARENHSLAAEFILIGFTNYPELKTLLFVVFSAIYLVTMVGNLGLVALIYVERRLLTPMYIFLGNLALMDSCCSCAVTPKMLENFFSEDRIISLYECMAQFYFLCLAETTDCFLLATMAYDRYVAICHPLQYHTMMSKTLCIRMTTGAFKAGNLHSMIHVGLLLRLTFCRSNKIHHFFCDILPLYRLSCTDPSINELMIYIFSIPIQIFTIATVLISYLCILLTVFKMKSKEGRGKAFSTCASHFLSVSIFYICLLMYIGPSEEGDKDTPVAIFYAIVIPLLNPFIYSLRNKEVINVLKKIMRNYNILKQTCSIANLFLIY
Chain of OR5P2 (Homo sapiens) (Q8WZ92 whole entry): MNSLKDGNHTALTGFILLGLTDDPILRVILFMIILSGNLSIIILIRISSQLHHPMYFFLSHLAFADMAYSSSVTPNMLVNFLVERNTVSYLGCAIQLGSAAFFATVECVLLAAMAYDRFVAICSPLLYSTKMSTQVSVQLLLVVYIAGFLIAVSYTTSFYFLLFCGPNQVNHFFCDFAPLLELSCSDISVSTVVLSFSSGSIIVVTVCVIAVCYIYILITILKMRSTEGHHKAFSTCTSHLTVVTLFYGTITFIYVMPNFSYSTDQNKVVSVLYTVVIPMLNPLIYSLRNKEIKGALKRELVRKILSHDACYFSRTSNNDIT
Chain of OR5L2 (Homo sapiens) (Q8NGL0 whole entry): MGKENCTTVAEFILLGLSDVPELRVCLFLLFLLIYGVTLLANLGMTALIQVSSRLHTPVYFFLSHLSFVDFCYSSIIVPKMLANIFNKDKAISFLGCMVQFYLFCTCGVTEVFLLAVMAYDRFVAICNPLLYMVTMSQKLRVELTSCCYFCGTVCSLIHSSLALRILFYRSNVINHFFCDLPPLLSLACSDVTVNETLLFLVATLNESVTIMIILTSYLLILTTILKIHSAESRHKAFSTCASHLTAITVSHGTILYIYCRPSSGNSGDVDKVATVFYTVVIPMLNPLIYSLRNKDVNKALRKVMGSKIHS
Chain of OR5K2 L197M (as listed by the source, stated change not applied): as the sequence (Q8NHB8 whole entry) above, with L197M counted along it

C=CCOC(=O)Cc1ccccc1
inactive: [1] | [2] | [3] | [4] | [5] | [6] | [7] | [8] | [9] | [10] | [11] | [12] | [13] | [14] | [15] | [16] | [17] | [18]

Cc1c([N+](=O)[O-])c(C)c([N+](=O)[O-])c(C(C)(C)C)c1[N+](=O)[O-]
inactive: [1] | [2] | [3] | [5] | [6] | [7] | [9] | [11] | [12] | [14] | [15] | [18]
